The source of these data is PubChem BioAssay.

A short description of test [1]: reducers of endogenous Her2 protein level, primary screen, SKBR3 breast tumor cells, AlphaScreen, ATP viability (AID 461;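 active = Her2 level under about 52% in both replicate screens, with viability over 70% of control, limit read from the data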;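 as to Her2 level: lower value means less Her2 protein in the cells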;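 as to viability: percent of carrier control wells set as 100% viability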). The note with it: 18-24 h, measured here: SKBR3 viability, ATP luminescence, at 10 µM. For orientation: Bead proximity is the source of the signal in Alpha formats.
For test [2], the target named is Receptor tyrosine-protein kinase erbB-2 (Homo sapiens) (UniProt P04626). The description is as above. The settings on record: 18-24 h, at 10 µM, stronger effect = lower value.
Chain of Receptor tyrosine-protein kinase erbB-2 (Homo sapiens) (P04626 whole entry, looked up): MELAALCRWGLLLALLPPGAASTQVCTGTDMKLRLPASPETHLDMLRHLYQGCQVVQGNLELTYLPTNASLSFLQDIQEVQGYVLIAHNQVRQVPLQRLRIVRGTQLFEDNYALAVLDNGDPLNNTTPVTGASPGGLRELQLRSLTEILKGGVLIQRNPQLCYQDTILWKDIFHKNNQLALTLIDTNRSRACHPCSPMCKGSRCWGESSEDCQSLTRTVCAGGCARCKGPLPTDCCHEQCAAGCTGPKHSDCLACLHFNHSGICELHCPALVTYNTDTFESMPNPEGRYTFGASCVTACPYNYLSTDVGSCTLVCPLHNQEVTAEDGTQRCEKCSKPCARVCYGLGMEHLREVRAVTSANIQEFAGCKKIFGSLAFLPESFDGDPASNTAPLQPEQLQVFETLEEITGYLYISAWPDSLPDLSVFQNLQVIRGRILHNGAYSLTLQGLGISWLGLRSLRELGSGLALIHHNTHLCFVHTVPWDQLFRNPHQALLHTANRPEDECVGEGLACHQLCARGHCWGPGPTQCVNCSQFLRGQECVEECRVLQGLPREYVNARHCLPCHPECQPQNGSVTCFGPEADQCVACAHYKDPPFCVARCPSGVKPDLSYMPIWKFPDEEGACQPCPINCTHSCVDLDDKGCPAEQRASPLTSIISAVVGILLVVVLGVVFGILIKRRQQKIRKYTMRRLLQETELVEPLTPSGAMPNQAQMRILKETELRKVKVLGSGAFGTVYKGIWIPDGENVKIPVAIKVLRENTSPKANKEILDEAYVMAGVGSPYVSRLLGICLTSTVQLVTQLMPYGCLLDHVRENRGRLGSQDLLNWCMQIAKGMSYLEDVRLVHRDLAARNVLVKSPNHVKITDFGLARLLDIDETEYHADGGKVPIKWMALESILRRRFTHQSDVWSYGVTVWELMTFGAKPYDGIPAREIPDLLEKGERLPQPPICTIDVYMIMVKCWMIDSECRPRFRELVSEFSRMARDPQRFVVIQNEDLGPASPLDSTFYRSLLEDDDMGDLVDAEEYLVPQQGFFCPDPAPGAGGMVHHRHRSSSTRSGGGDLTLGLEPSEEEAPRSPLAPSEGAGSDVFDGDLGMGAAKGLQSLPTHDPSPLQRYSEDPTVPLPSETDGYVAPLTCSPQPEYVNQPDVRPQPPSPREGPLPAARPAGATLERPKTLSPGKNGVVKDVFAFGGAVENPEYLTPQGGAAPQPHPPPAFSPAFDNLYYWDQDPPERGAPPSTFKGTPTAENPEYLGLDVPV
A short description of test [3]: SK-BR-3 cell growth inhibitors, pilot screen, 24 h, human (AID 572).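 Also: compound exposure lasted between 18 and 24 h rather than exactly 24 h; 100% = carrier-treated control wells.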 The note with it: SK-BR-3 viability, CellTiter-Glo luminescence, at 10 µM, stronger effect = lower value. In general terms: ATP-based viability assays read luminescence as a measure of living cells.
A short description of test [4]: HUVEC growth inhibition – cell-based, human, primary screen (AID 575;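 active = viability at or below 30% in both replicate assays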;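 also: 100% = median of untreated cell wells with 0.1% DMSO on each plate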). The note with it: HUVEC proliferation, CellTiter-Glo luminescence, 72 h; at 10 µM; stronger effect = lower value. The method in brief:
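Test system: primary human umbilical vein endothelial cells. Quantity: 1250 cells/well. Compound: single 10 µM dose, 0.1% DMSO, from 5x medium stock. Timing: 72 h treatment at 37 °C. Detection: ATP-based CellTiter-Glo luminescent read. Benchmarks: vehicle and MePR control wells. Format: 384-well plates coated with collagen.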

A short description of test [5]: growth inhibitors of H69AR lung tumor, primary screen, human, duplicate replicates (AID 580;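 active = viability at or under a set limit in both replicates, limit being median viability minus 3 SD, cut at about 48% in these data, passing the limit was not always enough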;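 also: 100% = mean luminescence of untreated wells and 0% = no signal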). The note with it: H69AR lung tumor cells viability, ATP luminescence, 72 h; at 10 µM; stronger effect = lower value.
The nature of test [6]: reversal of MRP1-mediated doxorubicin resistance, pilot screen, H69AR cells, doxorubicin co-treatment (AID 601;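 active = viability loss from added drug above about 55%, and viability with drug at most 40%, in both replicates, limit read from the data, passing the limit was not always enough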). The note with it: CellTiter-Glo, 72 h, at 10 µM; for differential viability (reversal): stronger effect = higher value.
Test [7] can be described thus: 384-well plate pilot, post-Golgi transport modulator project, inhibition of yeast transport mutant growth (AID 636; in the data active = inhibition above about 31%). The note with it: absorbance 615 nm, about 18 h, stronger effect = higher value.
Test [8] in a line: growth suppression of yeast trafficking mutant, preliminary HTS, modulators of trafficking downstream of Golgi apparatus project, 1536-format plate, OD 615 nm (AID 637; in the data active = inhibition above about 30%). The note with it: yeast transport mutant growth, absorbance 615 nm, 18 h; stronger effect = higher value.
Where [9] appears, read: H69AR cells + 2 uM doxorubicin, measured here: viability with 2 uM doxorubicin, stronger effect = lower value.
Setting [10] is: H69AR cells, compound alone cytotoxicity.

Activity calls are given as the source filed them.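 The calls were made as follows, unless noted: active = viability at or below 10% of carrier control in both of two separate runs; inconclusive = viability at or below 10% in only one of the two runs; inactive = the rest.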

As a reminder, the viability is a read-out of living cells in per cent, often relative to untreated cells. The inhibition is the change of the read-out against control, counted positive when it falls. Turning to `CC(C)(C)NC(=O)Nc1ccccc1C(N)=O`, the viability in test [1] was 110%; in test [3] it was 110% (inactive); in test [4], 103% (inactive); in test [5], 110% (inactive); in test [6] (setting [9]), 103%; in test [6] (setting [10]) it was 110%. The Her2 level in test [2] is 108% (inactive). The differential viability (reversal) in test [6] (H69AR cells + 2 uM doxorubicin) was 7.05% (inactive). Further, the inhibition in test [7] was -2.27% (inactive); in test [8], -5% (inactive).

On to `c1ccc(CN2C3=NCCCN3c3ccccc32)cc1`, for which the viability in test [1] was 79%; in test [3], 79% (inactive); in test [4], 82.9% (inactive); in test [5] it was 91.2% (inactive); in test [6] (setting [9]), 83%; in test [6] (setting [10]), 91.2%. The Her2 level in test [2] was 84% (inactive). The differential viability (reversal) in test [6] (H69AR cells + 2 uM doxorubicin) was 8.3% (inactive). Further, the inhibition was -1.43% (inactive) in test [7] and -3.65% (inactive) in test [8].

Take `Brc1ccc(-c2csc(/N=C/N3CCOCC3)n2)cc1`: the viability in test [1] was 113%; in test [3], 113% (inactive); in test [4] it was 85% (inactive); in test [5], 97.6% (inactive); in test [6] (setting [9]), 92.5%; in test [6] (setting [10]), 97.6%. Further, the Her2 level in test [2] is 100% (inactive). Besides, the differential viability (reversal) in test [6] (H69AR cells + 2 uM doxorubicin) was 5.1% (inactive). Moreover, the inhibition in test [7] is -4.4% (inactive); in test [8], -7.1% (inactive).

Consider `CCc1ccccc1-n1c(SCC(=O)N2CCCC2)nnc1-c1ccccn1`, for which the viability in test [1] is 106%; in test [3] it was 106% (inactive); in test [4], 123% (inactive); in test [5] it was 95.3% (inactive); in test [6] (setting [9]), 93.3%; in test [6] (setting [10]) it was 95.3%. The Her2 level in test [2] was 99.5% (inactive). In test [6] (H69AR cells + 2 uM doxorubicin), the differential viability (reversal) is 1.95% (inactive). In addition, the inhibition is 1.92% (inactive) in test [7] and -6.03% (inactive) in test [8].

With `C/C=C(\C)c1nnc(NC(=O)C(C)C)s1`, the viability is 92.5% in test [1]; 92.5% (inactive) in test [3]; 101% (inactive) in test [4]; 98.7% (inactive) in test [5]; 89.2% in test [6] (setting [9]); 98.7% in test [6] (setting [10]). For the same compound, the Her2 level in test [2] was 82.5% (inactive). In addition, the differential viability (reversal) in test [6] (H69AR cells + 2 uM doxorubicin) was 9.51% (inactive). Moreover, the results for the inhibition in test [7] and in test [8] were -4.05% (inactive) and 2.79% (inactive), respectively.

For the compound `[O-][n+]1c2c(nn1-c1ccccc1Cl)-c1nonc1CC2`, the viability is 102% in test [1]; 102% (inactive) in test [3]; 115% (inactive) in test [4]; 105% (inactive) in test [5]; 85.5% in test [6] (setting [9]); 105% in test [6] (setting [10]). Moreover, the Her2 level in test [2] was 85% (inactive). Besides, the differential viability (reversal) in test [6] (H69AR cells + 2 uM doxorubicin) is 20% (inactive). Besides, the inhibition is -5.54% (inactive) in test [7] and -0.67% (inactive) in test [8].

For `O=c1[nH]cnc2c1nc(SCc1ccccc1)n2C1OC(CO)C(O)C1O` (stereo not given), the viability was 94.5% in test [1]; 94.5% (inactive) in test [3]; 92.4% (inactive) in test [4]; 101% (inactive) in test [5]; 92.2% in test [6] (setting [9]); 101% in test [6] (setting [10]). Besides, in test [2], the Her2 level was 88% (inactive). Moreover, the differential viability (reversal) in test [6] (H69AR cells + 2 uM doxorubicin) is 8.52% (inactive). The results for the inhibition in test [7] and in test [8] were -5.54% (inactive) and 4.6% (inactive), respectively.

In the case of `Cn1c2ccc(F)cc2c2ncn(CCN3CCOCC3)c(=O)c21`, the viability in test [1] is 88.5%; in test [3] it was 88.5% (inactive); in test [4], 98.6% (inactive); in test [5], 97.4% (inactive); in test [6] (setting [9]), 90.4%; in test [6] (setting [10]), 97.4%. The Her2 level in test [2] was 82.5% (inactive). Further, the differential viability (reversal) in test [6] (H69AR cells + 2 uM doxorubicin) is 6.95% (inactive). The figures for the inhibition in test [7] and in test [8] were -6% (inactive) and -3.02% (inactive), respectively.

For `COc1ccc(NC(=O)CSC2=C(C#N)C(c3ccco3)C3=C(CCCC3=O)N2)c(OC)c1` (stereo not given), the viability in test [1] is 108%; in test [3] it was 108% (inactive); in test [4], 86.6% (inactive); in test [5] it was 73% (inactive); in test [6] (setting [9]), 68.8%; in test [6] (setting [10]), 73%. The Her2 level in test [2] is 93% (inactive). The differential viability (reversal) in test [6] (H69AR cells + 2 uM doxorubicin) is 4.23% (inactive). The inhibition is -2.11% (inactive) in test [7] and 0.65% (inactive) in test [8].

Take `O=C(COC(=O)C1CCN(S(=O)(=O)c2cccs2)CC1)c1cc2ccccc2o1`: the viability is 104% in test [1]; 104% (inactive) in test [3]; 91.9% (inactive) in test [4]; 96.2% (inactive) in test [5]; 93.8% in test [6] (setting [9]); 96.2% in test [6] (setting [10]). Also, in test [2], the Her2 level is 83% (inactive). In test [6] (H69AR cells + 2 uM doxorubicin), the differential viability (reversal) was 2.38% (inactive). The values for the inhibition in test [7] and in test [8] were -2.19% (inactive) and -0.63% (inactive), respectively.

As to `CCC(=O)N1CCc2cc(OC)c(OC)cc2C1COc1ccc(C(=O)OC)cc1` (stereo not given), the viability is 94.5% in test [1]; 94.5% (inactive) in test [3]; 87.2% (inactive) in test [4]; 91.5% (inactive) in test [5]; 93.9% in test [6] (setting [9]); 91.5% in test [6] (setting [10]). In addition, the Her2 level in test [2] was 83% (inactive). Besides, the differential viability (reversal) in test [6] (H69AR cells + 2 uM doxorubicin) was -2.33% (inactive). The inhibition in test [7] was -5.33% (inactive); in test [8], 1.61% (inactive).

For the compound `COc1cccc(CN2CCN(C(=O)c3ccco3)CC2)c1OC`, the viability in test [1] was 112%; in test [3], 112% (inactive); in test [4] it was 118% (inactive); in test [5], 103% (inactive); in test [6] (setting [9]) it was 96.5%; in test [6] (setting [10]), 103%. For the same compound, the Her2 level in test [2] was 90% (inactive). Also, the differential viability (reversal) in test [6] (H69AR cells + 2 uM doxorubicin) was 6.7% (inactive). The inhibition in test [7] was -5.14% (inactive); in test [8], 0.95% (inactive).

As to `O=C(CCCCCn1c(SCc2ccncc2)nc2ccccc2c1=O)NCc1ccco1`, the viability in test [1] was 80.5%; in test [3], 80.5% (inactive); in test [4], 96.9% (inactive); in test [5] it was 74.6% (inactive); in test [6] (setting [9]), 87.6%; in test [6] (setting [10]), 74.6%. Also, in test [2], the Her2 level was 70.5% (inactive). Further, the differential viability (reversal) in test [6] (H69AR cells + 2 uM doxorubicin) was -13% (inactive). Further, the inhibition was -1.18% (inactive) in test [7] and -5.71% (inactive) in test [8].

With `COc1ccc2c(C(=O)CN(C)C3CCCCC3)c[nH]c2c1`, the viability was 115% in test [1]; 115% (inactive) in test [3]; 92.3% (inactive) in test [4]; 64.7% (inactive) in test [5]; 74.9% in test [6] (setting [9]); 64.7% in test [6] (setting [10]). In test [2], the Her2 level is 72.5% (inactive). For the same compound, the differential viability (reversal) in test [6] (H69AR cells + 2 uM doxorubicin) is -10.2% (inactive). Further, the figures for the inhibition in test [7] and in test [8] were -0.92% (inactive) and -0.81% (inactive), respectively.

`CCOC(=O)Cn1c(=N)n(CCOc2cccc(C)c2)c2ccccc21`: the viability in test [1] was 121%; in test [3], 121% (inactive); in test [4], 99.6% (inactive); in test [5], 85.9% (inactive); in test [6] (setting [9]) it was 84.9%; in test [6] (setting [10]), 85.9%. The Her2 level in test [2] was 106% (inactive). In addition, the differential viability (reversal) in test [6] (H69AR cells + 2 uM doxorubicin) is 1% (inactive). Besides, the inhibition was -6.67% (inactive) in test [7] and -0.79% (inactive) in test [8].

As for `CCCCCCNC(=O)Cc1c(O)c2ccccc2[nH]c1=O`, the viability in test [1] was 105%; in test [3] it was 105% (inactive); in test [4] it was 114% (inactive); in test [5], 94.9% (inactive); in test [6] (setting [9]), 80.2%; in test [6] (setting [10]), 94.9%. Further, in test [2], the Her2 level is 90.5% (inactive). Besides, the differential viability (reversal) in test [6] (H69AR cells + 2 uM doxorubicin) is 14.7% (inactive). For the same compound, the figures for the inhibition in test [7] and in test [8] were -5.27% (inactive) and 7.67% (inactive), respectively.
